Results from ChEMBL document CHEMBL5058577, “EUbOPEN Chemogenomics Library 2 (Multiplex)” (2022).

Test system: HEK-293T
Test: Multiplex assay against HEK293T
Format: toxicity, cell-based
Details: human
Summary of the method: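 On a CQ1 microscope at 37°C and 5% CO2, live cells were imaged after compound addition. They had been stained at seeding with Hoechst33342, BioTracker Green Microtubule Cytoskeleton Dye, MitoTracker Red and Annexin V Alexa Fluor 680. CellPathfinder machine-learning gating assigned cells to Hoechst high-intensity objects or normal cells, normal cells to healthy, pyknosed or fragmented nuclei, and pyknosed cells to mitotic or apoptotic. Tubulin, mitochondrial-mass and membrane-permeability phenotypes are per cents of healthy-nucleus cells.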

[1] = 12 h, 1 µM, compound concentration 1 uM, replicate 1
[2] = 12 h, 1 µM, compound concentration 1 uM, replicate 2
[3] = 12 h, 10 µM, compound concentration 10 uM, replicate 1
[4] = 12 h, 10 µM, compound concentration 10 uM, replicate 2
[5] = 24 h, 1 µM, compound concentration 1 uM, replicate 1
[6] = 24 h, 1 µM, compound concentration 1 uM, replicate 2
[7] = 24 h, 10 µM, compound concentration 10 uM, replicate 1
[8] = 24 h, 10 µM, compound concentration 10 uM, replicate 2
[9] = 48 h, 1 µM, compound concentration 1 uM, replicate 1
[10] = 48 h, 1 µM, compound concentration 1 uM, replicate 2
[11] = 48 h, 10 µM, compound concentration 10 uM, replicate 1
[12] = 48 h, 10 µM, compound concentration 10 uM, replicate 2

## CCCCC[C@H](O)/C=C/[C@H]1[C@H](O)CC(=O)[C@@H]1CCCCCCC(=O)O [ALPROSTADIL]
[1]
  Population Apoptotic (%): 35%
  Population Fragmented Nuclei (%): 7%
  Population Healthy Nuclei (%): 79%
  Population Hoechst High Intensity Objects (%): 7%
  Population Membrane Permeable-Phenotype (%): 0%
  Population Mitochondria Different-Phenotype (%): 42%
  Population Mitotic Cells (%): 64%
  Population Normal (%): 92%
  Population Pyknosed Nuclei (%): 13%
  Population Tubulin-Different-Phenotype (%): 28%
  Total Cell Count: 471
[2]
  Population Apoptotic (%): 50%
  Population Fragmented Nuclei (%): 6%
  Population Healthy Nuclei (%): 80%
  Population Hoechst High Intensity Objects (%): 6%
  Population Mitochondria Different-Phenotype (%): 55%
  Population Mitotic Cells (%): 49%
  Population Normal (%): 93%
  Population Tubulin-Different-Phenotype (%): 18%
  Total Cell Count: 392
[3]
  Population Apoptotic (%): 33%
  Population Fragmented Nuclei (%): 7%
  Population Healthy Nuclei (%): 78%
  Population Hoechst High Intensity Objects (%): 6%
  Population Membrane Permeable-Phenotype (%): 1%
  Population Mitochondria Different-Phenotype (%): 48%
  Population Mitotic Cells (%): 66%
  Population Normal (%): 93%
  Population Pyknosed Nuclei (%): 14%
  Population Tubulin-Different-Phenotype (%): 33%
  Total Cell Count: 318
[4]
  Population Healthy Nuclei (%): 75%
  Population Hoechst High Intensity Objects (%): 9%
  Population Membrane Permeable-Phenotype (%): 0%
  Population Mitochondria Different-Phenotype (%): 64%
  Population Normal (%): 90%
  Population Pyknosed Nuclei (%): 17%
  Population Tubulin-Different-Phenotype (%): 30%
  Total Cell Count: 309
[5]
  Population Apoptotic (%): 35%
  Population Fragmented Nuclei (%): 9%
  Population Healthy Nuclei (%): 79%
  Population Hoechst High Intensity Objects (%): 3%
  Population Membrane Permeable-Phenotype (%): 1%
  Population Mitochondria Different-Phenotype (%): 22%
  Population Mitotic Cells (%): 64%
  Population Normal (%): 96%
  Population Pyknosed Nuclei (%): 10%
  Population Tubulin-Different-Phenotype (%): 15%
  Total Cell Count: 605
[6]
  Population Apoptotic (%): 34%
  Population Fragmented Nuclei (%): 6%
  Population Healthy Nuclei (%): 85%
  Population Hoechst High Intensity Objects (%): 4%
  Population Membrane Permeable-Phenotype (%): 0%
  Population Mitochondria Different-Phenotype (%): 35%
  Population Mitotic Cells (%): 65%
  Population Normal (%): 95%
  Population Pyknosed Nuclei (%): 8%
  Population Tubulin-Different-Phenotype (%): 14%
  Total Cell Count: 526
[7]
  Population Apoptotic (%): 32%
  Population Fragmented Nuclei (%): 11%
  Population Healthy Nuclei (%): 76%
  Population Hoechst High Intensity Objects (%): 2%
  Population Membrane Permeable-Phenotype (%): 0%
  Population Mitochondria Different-Phenotype (%): 26%
  Population Mitotic Cells (%): 67%
  Population Normal (%): 97%
  Population Pyknosed Nuclei (%): 12%
  Population Tubulin-Different-Phenotype (%): 23%
  Total Cell Count: 439
[8]
  Population Apoptotic (%): 36%
  Population Fragmented Nuclei (%): 7%
  Population Healthy Nuclei (%): 79%
  Population Hoechst High Intensity Objects (%): 8%
  Population Mitochondria Different-Phenotype (%): 50%
  Population Mitotic Cells (%): 63%
  Population Normal (%): 91%
  Population Tubulin-Different-Phenotype (%): 22%
  Total Cell Count: 345
[9]
  Population Apoptotic (%): 32%
  Population Fragmented Nuclei (%): 13%
  Population Healthy Nuclei (%): 79%
  Population Hoechst High Intensity Objects (%): 2%
  Population Membrane Permeable-Phenotype (%): 2%
  Population Mitochondria Different-Phenotype (%): 12%
  Population Mitotic Cells (%): 67%
  Population Normal (%): 97%
  Population Pyknosed Nuclei (%): 7%
  Population Tubulin-Different-Phenotype (%): 11%
  Total Cell Count: 1005
[10]
  Population Apoptotic (%): 13%
  Population Fragmented Nuclei (%): 16%
  Population Healthy Nuclei (%): 77%
  Population Hoechst High Intensity Objects (%): 3%
  Population Membrane Permeable-Phenotype (%): 0%
  Population Mitochondria Different-Phenotype (%): 21%
  Population Mitotic Cells (%): 86%
  Population Normal (%): 96%
  Population Pyknosed Nuclei (%): 6%
  Population Tubulin-Different-Phenotype (%): 12%
  Total Cell Count: 714
[11]
  Population Apoptotic (%): 25%
  Population Fragmented Nuclei (%): 15%
  Population Healthy Nuclei (%): 76%
  Population Hoechst High Intensity Objects (%): 2%
  Population Membrane Permeable-Phenotype (%): 1%
  Population Mitochondria Different-Phenotype (%): 17%
  Population Mitotic Cells (%): 75%
  Population Normal (%): 97%
  Population Pyknosed Nuclei (%): 7%
  Population Tubulin-Different-Phenotype (%): 15%
  Total Cell Count: 685
[12]
  Population Apoptotic (%): 20%
  Population Fragmented Nuclei (%): 14%
  Population Healthy Nuclei (%): 79%
  Population Membrane Permeable-Phenotype (%): 0%
  Population Mitochondria Different-Phenotype (%): 30%
  Population Mitotic Cells (%): 80%
  Population Pyknosed Nuclei (%): 6%
  Population Tubulin-Different-Phenotype (%): 14%
  Total Cell Count: 537

## CN1CCN(c2ccc(Nc3c4ccccc4nc4ccccc34)cc2)CC1.Cl.Cl.O
[1]
  Population Apoptotic (%): 42%
  Population Fragmented Nuclei (%): 7%
  Population Healthy Nuclei (%): 81%
  Population Hoechst High Intensity Objects (%): 3%
  Population Membrane Permeable-Phenotype (%): 0%
  Population Mitochondria Different-Phenotype (%): 50%
  Population Mitotic Cells (%): 57%
  Population Normal (%): 96%
  Population Pyknosed Nuclei (%): 11%
  Population Tubulin-Different-Phenotype (%): 28%
  Total Cell Count: 411
[2]
  Population Apoptotic (%): 55%
  Population Fragmented Nuclei (%): 4%
  Population Healthy Nuclei (%): 90%
  Population Hoechst High Intensity Objects (%): 1%
  Population Mitochondria Different-Phenotype (%): 59%
  Population Mitotic Cells (%): 45%
  Population Normal (%): 98%
  Population Pyknosed Nuclei (%): 5%
  Population Tubulin-Different-Phenotype (%): 20%
  Total Cell Count: 364
[3]
  Population Apoptotic (%): 100%
  Population Fragmented Nuclei (%): 24%
  Population Healthy Nuclei (%): 74%
  Population Hoechst High Intensity Objects (%): 1%
  Population Membrane Permeable-Phenotype (%): 0%
  Population Mitochondria Different-Phenotype (%): 99%
  Population Mitotic Cells (%): 0%
  Population Normal (%): 98%
  Population Pyknosed Nuclei (%): 1%
  Population Tubulin-Different-Phenotype (%): 97%
  Total Cell Count: 234
[4]
  Population Fragmented Nuclei (%): 40%
  Population Healthy Nuclei (%): 58%
  Population Hoechst High Intensity Objects (%): 0%
  Population Mitochondria Different-Phenotype (%): 100%
  Population Normal (%): 99%
  Population Tubulin-Different-Phenotype (%): 92%
  Total Cell Count: 194
[5]
  Population Apoptotic (%): 42%
  Population Fragmented Nuclei (%): 9%
  Population Healthy Nuclei (%): 84%
  Population Hoechst High Intensity Objects (%): 2%
  Population Membrane Permeable-Phenotype (%): 0%
  Population Mitochondria Different-Phenotype (%): 40%
  Population Mitotic Cells (%): 57%
  Population Normal (%): 97%
  Population Pyknosed Nuclei (%): 5%
  Population Tubulin-Different-Phenotype (%): 14%
  Total Cell Count: 455
[6]
  Population Apoptotic (%): 46%
  Population Healthy Nuclei (%): 86%
  Population Hoechst High Intensity Objects (%): 0%
  Population Mitochondria Different-Phenotype (%): 44%
  Population Mitotic Cells (%): 53%
  Population Normal (%): 99%
  Population Pyknosed Nuclei (%): 4%
  Population Tubulin-Different-Phenotype (%): 12%
  Total Cell Count: 362
[7]
  Population Apoptotic (%): 100%
  Population Fragmented Nuclei (%): 28%
  Population Healthy Nuclei (%): 69%
  Population Hoechst High Intensity Objects (%): 2%
  Population Membrane Permeable-Phenotype (%): 0%
  Population Mitochondria Different-Phenotype (%): 100%
  Population Mitotic Cells (%): 0%
  Population Normal (%): 97%
  Population Pyknosed Nuclei (%): 2%
  Population Tubulin-Different-Phenotype (%): 92%
  Total Cell Count: 247
[8]
  Population Fragmented Nuclei (%): 45%
  Population Healthy Nuclei (%): 53%
  Population Hoechst High Intensity Objects (%): 0%
  Population Normal (%): 99%
  Population Pyknosed Nuclei (%): 0%
  Population Tubulin-Different-Phenotype (%): 91%
  Total Cell Count: 206
[9]
  Population Apoptotic (%): 45%
  Population Fragmented Nuclei (%): 11%
  Population Healthy Nuclei (%): 82%
  Population Hoechst High Intensity Objects (%): 3%
  Population Membrane Permeable-Phenotype (%): 0%
  Population Mitochondria Different-Phenotype (%): 30%
  Population Mitotic Cells (%): 54%
  Population Normal (%): 96%
  Population Pyknosed Nuclei (%): 6%
  Population Tubulin-Different-Phenotype (%): 16%
  Total Cell Count: 581
[10]
  Population Apoptotic (%): 60%
  Population Fragmented Nuclei (%): 10%
  Population Healthy Nuclei (%): 85%
  Population Hoechst High Intensity Objects (%): 1%
  Population Mitochondria Different-Phenotype (%): 36%
  Population Mitotic Cells (%): 40%
  Population Normal (%): 98%
  Population Pyknosed Nuclei (%): 3%
  Population Tubulin-Different-Phenotype (%): 12%
  Total Cell Count: 411
[11]
  Population Apoptotic (%): 100%
  Population Fragmented Nuclei (%): 34%
  Population Healthy Nuclei (%): 56%
  Population Hoechst High Intensity Objects (%): 11%
  Population Membrane Permeable-Phenotype (%): 0%
  Population Mitochondria Different-Phenotype (%): 100%
  Population Mitotic Cells (%): 0%
  Population Normal (%): 88%
  Population Pyknosed Nuclei (%): 9%
  Population Tubulin-Different-Phenotype (%): 88%
  Total Cell Count: 318
[12]
  Population Apoptotic (%): 66%
  Population Fragmented Nuclei (%): 52%
  Population Healthy Nuclei (%): 46%
  Population Hoechst High Intensity Objects (%): 5%
  Population Mitochondria Different-Phenotype (%): 99%
  Population Mitotic Cells (%): 33%
  Population Normal (%): 94%
  Population Pyknosed Nuclei (%): 1%
  Population Tubulin-Different-Phenotype (%): 89%
  Total Cell Count: 272
